This note sets out measurements from ChEMBL document CHEMBL2346611, “Preliminary structure-activity relationships and biological evaluation of novel antitubercular indolecarboxamide derivatives against drug-susceptible and drug-resistant Mycobacterium tuberculosis strains” (J Med Chem, 2013).

One may read the MIC90 as an inhibitory concentration at the 90% level, which refers to growth in some studies and to a panel of isolates in others. Low readings indicate higher susceptibility, high ones lower susceptibility.

Holding throughout (assay type): functional
For experiment [1], the system named is Mycobacterium tuberculosis. Briefly: Antitubercular activity against extensively drug resistant Mycobacterium tuberculosis R506 by microplate Alamar Blue assay. In a few lines: (§1)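 Mycobacterium tuberculosis strains were used: H37Rv, and clinical strains from KwaZulu-Natal (MDR KZN494 and V2475; XDR TF274 and R506). Growth was read by microplate Alamar Blue assay. MIC is the lowest drug concentration giving at least a 90% reduction of the bacterial growth signal. Values are the average of three individual measurements.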
In general terms: The colour change of resazurin is a common sign of viable cells or microbes.

In experiment [2] the test system is Mycobacterium tuberculosis. Briefly: Antitubercular activity against extensively drug resistant Mycobacterium tuberculosis TF274 by microplate Alamar Blue assay. In a few lines:
as §1

The test system of experiment [3] is Mycobacterium tuberculosis. Put plainly: Antitubercular activity against extensively drug resistant Mycobacterium tuberculosis V2475 by microplate Alamar Blue assay.
Experiment [4] deals with Mycobacterium tuberculosis. Put plainly: Antitubercular activity against multi drug resistant Mycobacterium tuberculosis KZN494 by microplate Alamar Blue assay. The method in brief:
as §1

≈ marks a conversion by molar mass, not a printed value.

`Cc1cc(C)c2cc(C(=O)NC3CCCCCCC3)[nH]c2c1`: the MIC90 in experiment [1] stood at 0.0067 µM (≈ 0.002 µg/mL); in experiment [2], 0.026 µM (≈ 0.00776 µg/mL).
For `Cc1cc(C)c2cc(C(=O)NC3CCCCCC3)[nH]c2c1`, the MIC90 in experiment [3] amounted to 0.11 µM (≈ 0.0313 µg/mL); in experiment [1], 0.055 µM (≈ 0.0156 µg/mL); in experiment [4], 0.11 µM (≈ 0.0313 µg/mL); in experiment [2] it was 0.055 µM (≈ 0.0156 µg/mL).
For `Cc1cc(C)c2cc(C(=O)NC3CCCCC3)[nH]c2c1`, the MIC90 in experiment [3] amounted to 0.93 µM (≈ 0.251 µg/mL); in experiment [1], 0.46 µM (≈ 0.124 µg/mL); in experiment [4] it was 3.7 µM (≈ 1 µg/mL); in experiment [2], 0.46 µM (≈ 0.124 µg/mL).
